For test [1], the target named is T1, Toll-like receptor 8 (Homo sapiens) (UniProt Q9NR97).
T1 sequence (whole entry): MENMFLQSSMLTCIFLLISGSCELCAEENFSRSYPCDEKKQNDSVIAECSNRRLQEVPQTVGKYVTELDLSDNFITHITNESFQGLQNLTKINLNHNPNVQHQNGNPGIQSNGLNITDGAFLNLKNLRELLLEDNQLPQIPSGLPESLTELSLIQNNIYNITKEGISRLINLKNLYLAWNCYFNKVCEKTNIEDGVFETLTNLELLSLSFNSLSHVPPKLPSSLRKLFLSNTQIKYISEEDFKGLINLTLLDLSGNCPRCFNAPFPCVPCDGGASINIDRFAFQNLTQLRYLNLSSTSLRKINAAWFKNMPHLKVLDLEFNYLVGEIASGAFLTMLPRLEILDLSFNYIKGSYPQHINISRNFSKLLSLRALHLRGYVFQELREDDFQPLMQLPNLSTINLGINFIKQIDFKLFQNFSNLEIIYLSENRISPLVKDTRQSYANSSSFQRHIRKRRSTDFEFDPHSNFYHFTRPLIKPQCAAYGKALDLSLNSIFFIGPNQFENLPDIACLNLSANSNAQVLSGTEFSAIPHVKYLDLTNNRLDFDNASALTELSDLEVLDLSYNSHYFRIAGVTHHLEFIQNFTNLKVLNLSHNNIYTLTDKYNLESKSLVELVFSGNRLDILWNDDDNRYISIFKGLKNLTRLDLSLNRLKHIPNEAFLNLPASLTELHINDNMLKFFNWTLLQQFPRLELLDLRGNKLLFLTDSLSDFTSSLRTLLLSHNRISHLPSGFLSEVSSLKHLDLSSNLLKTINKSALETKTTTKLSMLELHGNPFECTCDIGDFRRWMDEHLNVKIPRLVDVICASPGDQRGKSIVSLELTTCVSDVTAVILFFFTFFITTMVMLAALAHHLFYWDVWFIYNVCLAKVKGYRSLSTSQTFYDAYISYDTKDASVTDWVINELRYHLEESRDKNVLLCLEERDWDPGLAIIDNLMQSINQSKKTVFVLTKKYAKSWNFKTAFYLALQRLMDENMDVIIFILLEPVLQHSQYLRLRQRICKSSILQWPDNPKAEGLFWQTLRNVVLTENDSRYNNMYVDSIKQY
Nature of the test: Activation of human TLR8 expressed in HEK293XL assessed as fold induction of NF-kappaB activity at 50 ug/ml after 18 hrs by reporter gene assay relative to control. The gist of the method: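 HEK293 cells stably expressing human TLR7 or TLR8, transiently transfected with SEAP reporter plasmid; medium replaced, SIMRA compounds added, 18 h incubation. Supernatant SEAP measured by QuantiBlue; expressed as fold increase in NF-κB activity over PBS control. Tabulated data at 50 μg/mL, representative of three independent experiments.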

Test [2] deals with T2, Toll-like receptor 9 (Mus musculus) (UniProt Q9EQU3).
T2 sequence (whole entry): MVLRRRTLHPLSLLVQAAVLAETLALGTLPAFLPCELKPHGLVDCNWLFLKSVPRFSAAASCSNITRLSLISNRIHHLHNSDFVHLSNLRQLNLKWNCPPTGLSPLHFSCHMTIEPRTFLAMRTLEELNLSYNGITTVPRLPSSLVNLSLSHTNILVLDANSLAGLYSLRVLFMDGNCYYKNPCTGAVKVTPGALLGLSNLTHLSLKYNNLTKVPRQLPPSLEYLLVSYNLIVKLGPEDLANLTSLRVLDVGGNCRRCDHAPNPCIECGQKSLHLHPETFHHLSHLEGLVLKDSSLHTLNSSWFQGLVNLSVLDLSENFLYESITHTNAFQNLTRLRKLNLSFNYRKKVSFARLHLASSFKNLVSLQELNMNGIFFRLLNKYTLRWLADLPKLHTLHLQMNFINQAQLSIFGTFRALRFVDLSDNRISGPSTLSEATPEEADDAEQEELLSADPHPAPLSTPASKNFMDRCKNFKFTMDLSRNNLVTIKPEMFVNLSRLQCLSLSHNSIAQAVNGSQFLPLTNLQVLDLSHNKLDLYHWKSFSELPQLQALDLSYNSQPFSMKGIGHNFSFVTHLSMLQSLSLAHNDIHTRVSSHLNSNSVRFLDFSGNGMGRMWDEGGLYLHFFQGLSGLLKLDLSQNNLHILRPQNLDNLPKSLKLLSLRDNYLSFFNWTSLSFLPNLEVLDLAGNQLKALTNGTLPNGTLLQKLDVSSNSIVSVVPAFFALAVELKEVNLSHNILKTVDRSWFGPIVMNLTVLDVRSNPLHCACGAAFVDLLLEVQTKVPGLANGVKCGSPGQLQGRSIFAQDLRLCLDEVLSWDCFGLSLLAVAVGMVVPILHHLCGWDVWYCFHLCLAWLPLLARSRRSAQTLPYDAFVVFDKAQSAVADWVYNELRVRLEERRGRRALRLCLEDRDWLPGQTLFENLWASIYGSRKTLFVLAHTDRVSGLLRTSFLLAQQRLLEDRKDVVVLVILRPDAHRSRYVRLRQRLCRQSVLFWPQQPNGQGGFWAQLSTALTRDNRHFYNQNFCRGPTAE
Nature of the test: Activation of mouse TLR9 expressed in HEK293 assessed as induction of NF-kappaB activity reporter gene assay. The class given is cell-based. (In a reporter assay the amount or activity of a reporter protein is the signal.)

Test [3] concerns Splenocyte. In words: Immunomodulatory activity in C57BL/6 mouse splenocytes bearing TLR7 receptor assessed as IL6 release at 100 ug/ml after 24 hrs by ELISA. It counts as functional, cell-based. The gist of the method:
(§1)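 C57BL/6 splenocytes in RPMI 1640 with 10% FBS, penicillin/streptomycin, 2 mM L-glutamine, plated at 5 × 10^6 cells/mL; compounds in PBS added, 37 °C for 24 h. Supernatant IL-12 and IL-6 by ELISA; representative of three independent experiments.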
On the technique in general: An ELISA detects its analyte on a solid surface through an enzyme-linked reagent.

Test [4] concerns Splenocyte. Nature of the test: Immunomodulatory activity in C57BL/6 mouse splenocytes bearing TLR7 receptor assessed as IL12 release at 100 ug/ml after 24 hrs by ELISA. The class given is functional, cell-based. An outline of the steps:
as §1

For test [5], the system named is PBMC. In words: Immunomodulatory activity in human PBMC assessed as induction of IL12 at 100 ug/ml after 24 hrs. The class given is functional, cell-based. An outline of the steps:
(§2)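 Human PBMCs plated at 5 × 10^6 cells/mL; compounds dissolved in PBS added at various concentrations, 37 °C for 24 h. Supernatant cytokines/chemokines quantified with human Luminex multiplex kit.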

The subject of test [6] is PBMC. In words: Immunomodulatory activity in human PBMC assessed as induction of TNFalpha at 100 ug/ml after 24 hrs. It counts as functional, cell-based. An outline of the steps:
as §2

For test [7], the system named is PBMC. In words: Immunomodulatory activity in human PBMC assessed as induction of IFN-alpha at 100 ug/ml after 24 hrs.

Calls of active or inactive are those of the source. The rule behind the calls is not given here.

As for `Nc1ccn([C@@H]2O[C@H](COP(=O)(S)O[C@H]3[C@@H](O)[C@H](n4ccc5c(=O)[nH]c(N)nc54)O[C@@H]3COP(=O)(S)O[C@H]3[C@@H](O)[C@H](n4cnc5c(N)ncnc54)O[C@@H]3COP(=O)(S)O[C@H]3[C@@H](O)[C@H](n4cnc5c(N)ncnc54)O[C@@H]3COP(=O)(S)O[C@H]3[C@@H](O)[C@H](n4ccc5c(=O)[nH]c(N)nc54)O[C@@H]3COP(=O)(S)O[C@H]3[C@@H](O)[C@H](n4ccc(=O)[nH]c4=O)O[C@@H]3COP(=O)(S)O[C@H]3[C@@H](O)[C@H](n4ccc(=O)[nH]c4=O)O[C@@H]3COP(=O)(S)O[C@H]3[C@@H](O)[C@H](n4cnc5c(N)ncnc54)O[C@@H]3COP(=O)(S)O[C@H]3[C@@H](O)[C@H](n4cnc5c(N)ncnc54)O[C@@H]3CO)[C@@H](OP(=O)(S)OC[C@H]3O[C@@H](n4ccc(=O)[nH]c4=O)[C@H](O)[C@@H]3OP(=O)(S)OC[C@H]3O[C@@H](n4ccc(=O)[nH]c4=O)[C@H](O)[C@@H]3OP(=O)(S)OCC(O)COP(=O)(S)O[C@H]3[C@@H](O)[C@H](n4ccc(=O)[nH]c4=O)O[C@@H]3COP(=O)(S)O[C@H]3[C@@H](O)[C@H](n4ccc(=O)[nH]c4=O)O[C@@H]3COP(=O)(S)O[C@H]3[C@@H](O)[C@H](n4ccc(N)nc4=O)O[C@@H]3COP(=O)(S)O[C@H]3[C@@H](O)[C@H](n4ccc5c(=O)[nH]c(N)nc54)O[C@@H]3COP(=O)(S)O[C@H]3[C@@H](O)[C@H](n4cnc5c(N)ncnc54)O[C@@H]3COP(=O)(S)O[C@H]3[C@@H](O)[C@H](n4cnc5c(N)ncnc54)O[C@@H]3COP(=O)(S)O[C@H]3[C@@H](O)[C@H](n4ccc5c(=O)[nH]c(N)nc54)O[C@@H]3COP(=O)(S)O[C@H]3[C@@H](O)[C@H](n4ccc(=O)[nH]c4=O)O[C@@H]3COP(=O)(S)O[C@H]3[C@@H](O)[C@H](n4ccc(=O)[nH]c4=O)O[C@@H]3COP(=O)(S)O[C@H]3[C@@H](O)[C@H](n4cnc5c(N)ncnc54)O[C@@H]3COP(=O)(S)O[C@H]3[C@@H](O)[C@H](n4cnc5c(N)ncnc54)O[C@@H]3CO)[C@H]2O)c(=O)n1` (some centres undefined), in test [1], the fold change (FC) is 1.6. Further, the result in test [2] was inactive. In addition, the result in test [3] and in test [4] was Active. In addition, the Activity in test [5] worked out at 401 pg/mL; in test [6], 29.3 pg/mL. Moreover, in test [7], the IFN-alpha is 95.5 pg/mL.
In the case of `Nc1ccn([C@@H]2O[C@H](CO)[C@@H](OP(=O)(S)OC[C@H]3O[C@@H](n4ccc(=O)[nH]c4=O)[C@H](O)[C@@H]3OP(=O)(S)OC[C@H]3O[C@@H](n4ccc5c(=O)[nH]c(N)nc54)[C@H](O)[C@@H]3OP(=O)(S)OC[C@H]3O[C@@H](n4cnc5c(N)ncnc54)[C@H](O)[C@@H]3OP(=O)(S)OC[C@H]3O[C@@H](n4ccc5c(=O)[nH]c(N)nc54)[C@H](O)[C@@H]3OP(=O)(S)OC[C@H]3O[C@@H](n4cnc5c(N)ncnc54)[C@H](O)[C@@H]3OP(=O)(S)OC[C@H]3O[C@@H](n4cnc5c(N)ncnc54)[C@H](O)[C@@H]3OP(=O)(S)OC[C@H]3O[C@@H](n4ccc5c(=O)[nH]c(N)nc54)[C@H](O)[C@@H]3OP(=O)(S)OC[C@H]3O[C@@H](n4ccc(N)nc4=O)[C@H](O)[C@@H]3OP(=O)(S)OC[C@H]3O[C@@H](n4ccc(=O)[nH]c4=O)[C@H](O)[C@@H]3OP(=O)(S)OC[C@H]3O[C@@H](n4ccc(=O)[nH]c4=O)[C@H](O)[C@@H]3OP(=O)(S)OCC(O)COP(=O)(S)O[C@H]3[C@@H](O)[C@H](n4ccc(=O)[nH]c4=O)O[C@@H]3COP(=O)(S)O[C@H]3[C@@H](O)[C@H](n4ccc(=O)[nH]c4=O)O[C@@H]3COP(=O)(S)O[C@H]3[C@@H](O)[C@H](n4ccc(N)nc4=O)O[C@@H]3COP(=O)(S)O[C@H]3[C@@H](O)[C@H](n4ccc5c(=O)[nH]c(N)nc54)O[C@@H]3COP(=O)(S)O[C@H]3[C@@H](O)[C@H](n4cnc5c(N)ncnc54)O[C@@H]3COP(=O)(S)O[C@H]3[C@@H](O)[C@H](n4cnc5c(N)ncnc54)O[C@@H]3COP(=O)(S)O[C@H]3[C@@H](O)[C@H](n4ccc5c(=O)[nH]c(N)nc54)O[C@@H]3COP(=O)(S)O[C@H]3[C@@H](O)[C@H](n4cnc5c(N)ncnc54)O[C@@H]3COP(=O)(S)O[C@H]3[C@@H](O)[C@H](n4ccc5c(=O)[nH]c(N)nc54)O[C@@H]3COP(=O)(S)O[C@H]3[C@@H](O)[C@H](n4ccc(=O)[nH]c4=O)O[C@@H]3COP(=O)(S)O[C@H]3[C@@H](O)[C@H](n4ccc(N)nc4=O)O[C@@H]3CO)[C@H]2O)c(=O)n1` (some centres undefined), the fold change (FC) in test [1] worked out at 0.4. Also, the outcome in test [2] was inactive. For the same compound, the outcome in test [3] and in test [4] was Active. Further, the Activity worked out at 1750 pg/mL in test [5] and 818 pg/mL in test [6]. In test [7], the IFN-alpha amounted to 123 pg/mL.

These data come from ChEMBL document CHEMBL1154352, “Toll-like receptor 7 selective synthetic oligoribonucleotide agonists: synthesis and structure-activity relationship studies” (J Med Chem, 2009).
